Source: ChEMBL document CHEMBL1123760, “Synthesis and oral antifungal activity of novel azolylpropanolones and related compounds” (1987)
In brackets after ≈: the same amount, converted by molar mass.

What was measured:
Type in all cases: functional
Aspergillus fumigatus = test: In vitro antifungal activity against Aspergillus fumigatus
Method in brief: (§1)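 Broth microdilution MIC in Sabouraud's glucose broth; final inocula 1 × 10^5 cells/mL (yeast) or 1 × 10^5 conidia/mL (mold and dermatophyte).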

Candida albicans [1] = test: In vitro antifungal activity against Candida albicans; method in brief: as §1
Candida albicans [2] = test: Minimum effective concentration for inhibition of pseudomycelium formation in Candida albicans; conditions: for minimal effective concentration: Candida albicans, read-out: MEC
Method in brief: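 C. albicans KE-2 (clinical isolate) at a final 1 × 10^6 yeast cells/mL in EMEM with 20% calf serum; compounds diluted by the same microtiter system as for MICs. After incubation, wells were Giemsa-stained (5% in phosphate buffer) and read by microscope. MEC is the lowest concentration preventing typical pseudomycelium formation.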

Trichophyton benhamiae = test: In vitro antifungal activity against Trichophyton asteroides; method in brief: as §1
Mus musculus = test: Ratio of in vivo number of survivors / total infected; design: reference not given here
[3] = Aspergillus fumigatus, read-out: MIC
[4] = Candida albicans, read-out: MIC
[5] = Trichophyton benhamiae, read-out: MIC

SMILES | MIC (Aspergillus fumigatus; [3]) [µg/mL] | MIC (Candida albicans [1]; [4]) [µg/mL] | minimal effective concentration (Candida albicans [2]) [µg/mL] | MIC (Trichophyton benhamiae; [5]) [µg/mL] | No. of survivors (Mus musculus) | MEC (Candida albicans [2]) [µg/mL] | MIC (Trichophyton benhamiae) [µg/mL] | MIC (Aspergillus fumigatus) [µg/mL] | MIC (Candida albicans [1]) [µg/mL]
O=S1O[C@H](c2ccc(Cl)cc2)[C@@](Cn2cncn2)(c2ccc(Cl)cc2Cl)O1 (stereo partly drawn) | 25 (≈ 56.2 µM) | 50 (≈ 112 µM) | 0.16 | 0.1 (≈ 0.225 µM) |  |  |  |  | 
CC(C)[C@H]1OCO[C@]1(Cn1cncn1)c1ccc(Cl)cc1 | 100 (≈ 325 µM) | > 100 | 0.04 | 0.2 (≈ 0.65 µM) | 7 |  |  |  | 
O=C(c1ccc(Cl)cc1)C(O)(Cn1cnnc1)c1ccc(Cl)cc1 (stereo not drawn) | > 100 | > 100 | > 20 | 50 (≈ 138 µM) |  |  |  |  | 
Clc1ccc([C@H]2OCO[C@]2(Cn2cncn2)c2ccc(Cl)cc2Cl)cc1 | 0.2 (≈ 0.487 µM) | 50 (≈ 122 µM) | 0.02 | 0.1 (≈ 0.243 µM) |  |  |  |  | 
COc1ccccc1C(O)C(O)(Cn1cncn1)c1ccccc1OC (stereo not drawn) | > 100 | > 100 | 10 | 3.1 (≈ 8.72 µM) |  |  |  |  | 
O=C(c1ccc(Cl)cc1)C(O)(Cn1cncn1)c1ccccc1Cl (stereo not drawn) | > 100 | > 100 | 10 | 0.8 (≈ 2.21 µM) |  |  |  |  | 
O=C(c1ccc(Cl)cc1Cl)C(O)(Cn1cnnc1)c1ccc(Cl)cc1Cl (stereo not drawn) | > 100 | > 100 | > 20 | 25 (≈ 58 µM) |  |  |  |  | 
O=C(c1ccc(F)cc1)C(O)(Cn1cncn1)c1ccc(Cl)cc1 (stereo not drawn) | > 100 | 100 (≈ 289 µM) | 1.25 | 0.8 (≈ 2.31 µM) |  |  |  |  | 
O=C(c1ccccc1Cl)C(O)(Cn1cncn1)c1ccccc1Cl (stereo not drawn) | 50 (≈ 138 µM) | 50 (≈ 138 µM) | 0.08 | 0.1 (≈ 0.276 µM) | 2 |  |  |  | 
O=C1O[C@H](c2ccccc2)[C@@](Cn2ccnc2)(c2ccc(Cl)cc2Cl)O1 | 20 (≈ 51.4 µM) | 100 (≈ 257 µM) | 0.16 | 0.1 (≈ 0.257 µM) |  |  |  |  | 
CC(C)C(=O)C(O)(Cn1cnnc1)c1ccc(Cl)cc1Cl (stereo not drawn) | > 100 | > 100 | 2.5 | 50 (≈ 152 µM) |  |  |  |  | 
O=C(c1ccc(Cl)cc1Cl)C(O)(Cn1cnnc1)c1ccc(Cl)cc1 (stereo not drawn) | > 100 | > 100 | > 20 | > 100 |  |  |  |  | 
CC(C)[C@H]1OS(=O)O[C@@]1(Cn1cncn1)c1ccc(Cl)cc1 (stereo partly drawn) | > 100 | > 100 | 0.16 | 0.4 (≈ 1.17 µM) |  |  |  |  | 
O=C(c1ccccc1)C(O)(Cn1cnnc1)c1ccccc1 (stereo not drawn) | > 100 | > 100 | > 20 | > 100 |  |  |  |  | 
O=C1O[C@H](c2ccccc2)[C@@](Cn2cncn2)(c2ccccc2Cl)O1 | > 100 | > 100 | 0.31 | 6.3 (≈ 17.7 µM) |  |  |  |  | 
O=C(c1ccc(Cl)cc1)C(O)(Cn1ccnc1)c1ccc(Cl)cc1 (stereo not drawn) | > 100 | > 100 | 20 | 0.1 (≈ 0.277 µM) |  |  |  |  | 
Cc1ccc(C(O)C(O)(Cn2cncn2)c2ccc(C)cc2)cc1 (stereo not drawn) | > 100 | > 100 | 2.5 | 1.6 (≈ 4.95 µM) |  |  |  |  | 
COc1ccc(C(O)C(O)(Cn2cncn2)c2ccc(OC)cc2)cc1 (stereo not drawn) | > 100 | > 100 | > 20 | 25 (≈ 70.3 µM) |  |  |  |  | 
CC(C)C(O)(Cn1cncn1)C(=O)c1ccc(Cl)cc1 (stereo not drawn) | 100 (≈ 340 µM) | > 100 | 0.63 | 0.2 (≈ 0.681 µM) |  |  |  |  | 
CC(O)(c1ccc(Cl)cc1)C(O)(Cn1ccnc1)c1ccc(F)cc1 (stereo not drawn) | > 100 | > 100 | 10 | 1.6 (≈ 4.43 µM) |  |  |  |  | 
O=C(c1ccc(F)cc1)C(O)(Cn1cnnc1)c1ccc(F)cc1 (stereo not drawn) | > 100 | > 100 | > 20 | > 100 |  |  |  |  | 
OC(c1ccc(Cl)cc1Cl)C(O)(Cn1cncn1)c1ccc(F)cc1 (stereo not drawn) | > 100 | > 100 | 0.31 | 0.1 (≈ 0.262 µM) |  |  |  |  | 
O=C(c1ccc(Cl)cc1Cl)C(O)(Cc1ccccc1)Cn1cncn1 (stereo not drawn) | > 100 | > 100 | 5 | 1.6 (≈ 4.25 µM) |  |  |  |  | 
O=C1O[C@H](c2ccc(Cl)cc2)[C@](Cn2cncn2)(c2ccc(Cl)cc2Cl)O1 (relative stereo) | > 100 | > 100 |  |  |  | >20 | 25 (≈ 58.9 µM) |  | 
OC(c1ccc(Cl)cc1)C(O)(Cn1cncn1)c1ccc(Cl)cc1 (stereo in doubt; 89) | > 100 | 50 (≈ 137 µM) |  |  |  | 20 | 12.5 (≈ 34.3 µM) |  | 

SMILES | MIC (Aspergillus fumigatus; [3]) [µg/mL] | MIC (Candida albicans [1]; [4]) [µg/mL] | minimal effective concentration (Candida albicans [2]) [µg/mL] | MIC (Trichophyton benhamiae; [5]) [µg/mL] | No. of survivors (Mus musculus) | MEC (Candida albicans [2]) [µg/mL] | MIC (Trichophyton benhamiae) [µg/mL] | MIC (Aspergillus fumigatus) [µg/mL] | MIC (Candida albicans [1]) [µg/mL]
CC(C)C(O)C(O)(Cn1cncn1)c1ccc(Cl)cc1 (stereo in doubt; 100) | > 100 | > 100 |  |  |  | 0.16 | 0.8 (≈ 2.7 µM) |  | 
OC(c1ccc(F)cc1)C(O)(Cn1cncn1)c1ccc(Cl)cc1 (stereo in doubt; 103) | > 100 | > 100 |  |  |  | 0.31 | 0.8 (≈ 2.3 µM) |  | 
OC(c1ccc(F)cc1)C(O)(Cn1cncn1)c1ccc(Cl)cc1Cl (stereo in doubt; 105) |  |  |  |  |  | 5 | 25 (≈ 65.4 µM) | >100 | >100
CCCC(O)C(O)(Cn1cncn1)c1ccc(Cl)cc1 (stereo in doubt; 107) | > 100 | > 100 | 0.16 |  |  |  | 6.3 (≈ 21.3 µM) |  | 
OC(c1ccc(Cl)cc1)C(O)(Cn1cncn1)c1ccc(Cl)cc1Cl (stereo in doubt; 108) |  | > 100 |  |  |  | 0.04 | 0.1 (≈ 0.251 µM) | 25 (≈ 62.7 µM) | 
OC(c1ccc(Cl)cc1)C(O)(Cn1cncn1)c1ccc(Cl)cc1Cl (stereo in doubt; 109) |  |  |  |  |  | 20 | 12.5 (≈ 31.4 µM) | >100 | 100 (≈ 251 µM)
O=C1O[C@H](c2ccc(Cl)cc2)[C@@](Cn2cncn2)(c2ccc(Cl)cc2Cl)O1 (stereo in doubt; 115) | > 100 | > 100 | 0.04 | 0.2 (≈ 0.471 µM) |  |  |  |  | 
CC(O)(c1ccc(F)cc1)C(O)(Cn1cncn1)c1ccc(F)cc1 (stereo in doubt; 160) |  |  |  |  | 2 | 0.16 | 0.1 (≈ 0.29 µM) | 25 (≈ 72.4 µM) | 
CC(O)(c1ccc(F)cc1)C(O)(Cn1cncn1)c1ccc(F)cc1 (stereo in doubt; 161) |  | > 100 |  | 0.2 (≈ 0.579 µM) |  | 2.5 |  | 100 (≈ 290 µM) | 
CC(O)(c1ccc(F)cc1)C(O)(Cn1cncn1)c1ccc(Cl)cc1 (stereo in doubt; 163) | > 100 | 100 (≈ 276 µM) |  | 0.2 (≈ 0.553 µM) |  | 0.63 |  |  | 
OC(Cn1cncn1)(c1ccc(F)cc1)C(O)(c1ccccc1)c1ccc(F)cc1 (stereo in doubt; 165) | > 100 | > 100 | > 20 |  |  |  | 25 (≈ 61.4 µM) |  | 
CC(O)(c1ccccc1)C(O)(Cn1cncn1)c1ccc(Cl)cc1Cl (stereo in doubt; 166) | 12.5 (≈ 33 µM) | > 100 | 0.04 | 0.1 (≈ 0.264 µM) |  |  |  |  | 
CC(O)(c1ccccc1)C(O)(Cn1cncn1)c1ccc(Cl)cc1Cl (stereo in doubt; 167) |  |  |  |  |  | 0.08 | 0.1 (≈ 0.264 µM) | 25 (≈ 66.1 µM) | 50 (≈ 132 µM)
CC(C)C(C)(O)C(O)(Cn1cncn1)c1ccc(Cl)cc1Cl (stereo in doubt; 169) | 50 (≈ 145 µM) | > 100 | 0.08 | 0.1 (≈ 0.29 µM) |  |  |  |  | 
CCC(O)(c1ccc(F)cc1)C(O)(Cn1cncn1)c1ccc(Cl)cc1 (stereo in doubt; 171) |  | > 100 |  | 0.1 (≈ 0.266 µM) |  | 0.16 |  | >100 | 
CC(O)(c1ccc(F)cc1)C(O)(Cn1cncn1)c1ccc(Cl)cc1Cl (stereo in doubt; 173) | 25 (≈ 63.1 µM) | > 100 | 0.31 | 0.1 (≈ 0.252 µM) |  |  |  |  | 
CC(O)(c1ccc(F)cc1)C(O)(Cn1cncn1)c1ccc(Cl)cc1Cl (stereo in doubt; 174) |  |  |  |  |  | 0.31 | 0.1 (≈ 0.252 µM) | 50 (≈ 126 µM) | 100 (≈ 252 µM)
CC(O)(c1ccc(Cl)cc1)C(O)(Cn1cncn1)c1ccc(Cl)cc1Cl (stereo in doubt; 175) | 25 (≈ 60.6 µM) | > 100 |  | 0.1 (≈ 0.242 µM) |  | 0.31 |  |  | 
CC(O)(c1ccc(Cl)cc1)C(O)(Cn1cncn1)c1ccc(Cl)cc1Cl (stereo in doubt; 176) |  |  |  |  |  | 0.63 | 0.1 (≈ 0.242 µM) | 50 (≈ 121 µM) | 50 (≈ 121 µM)
CC(O)(c1ccc(F)cc1)C(O)(Cn1cncn1)c1ccccc1Cl (stereo in doubt; 182) | 12.5 (≈ 34.5 µM) | > 100 | 2.5 | 0.1 (≈ 0.276 µM) |  |  |  |  | 
CCCCC(O)(c1ccc(F)cc1)C(O)(Cn1cncn1)c1ccccc1Cl (stereo in doubt; 189) | 50 (≈ 124 µM) | > 100 |  | 0.4 (≈ 0.99 µM) |  | 20 |  |  | 
CCCCC(O)(Cn1cncn1)C(C)(O)c1ccc(Cl)cc1 (stereo in doubt; 191) | > 100 | > 100 | 1.25 | 0.6 (≈ 1.85 µM) |  |  |  |  | 
CC(O)(c1ccc(Cl)cc1)C(O)(Cn1cncn1)c1ccc(Cl)cc1 (stereo in doubt; 193) |  |  |  |  |  | 0.36 | 0.1 (≈ 0.264 µM) | 50 (≈ 132 µM) | 100 (≈ 264 µM)
CC(O)(c1ccc(Cl)cc1)C(O)(Cn1cncn1)c1ccc(Cl)cc1 (stereo in doubt; 194) | > 100 | 50 (≈ 132 µM) |  |  |  | 2.5 | 0.8 (≈ 2.11 µM) |  | 
